Source: ChEMBL document CHEMBL1154079

What was measured:
[1] = biological target: T1, Quinolone resistance protein NorA (Staphylococcus aureus) (UniProt P0A0J7); experiment: Inhibition of NorA efflux pump in Staphylococcus aureus 1199B assessed as reduction in MIC of ciprofloxacin by broth checkerboard method
T1 sequence (whole entry): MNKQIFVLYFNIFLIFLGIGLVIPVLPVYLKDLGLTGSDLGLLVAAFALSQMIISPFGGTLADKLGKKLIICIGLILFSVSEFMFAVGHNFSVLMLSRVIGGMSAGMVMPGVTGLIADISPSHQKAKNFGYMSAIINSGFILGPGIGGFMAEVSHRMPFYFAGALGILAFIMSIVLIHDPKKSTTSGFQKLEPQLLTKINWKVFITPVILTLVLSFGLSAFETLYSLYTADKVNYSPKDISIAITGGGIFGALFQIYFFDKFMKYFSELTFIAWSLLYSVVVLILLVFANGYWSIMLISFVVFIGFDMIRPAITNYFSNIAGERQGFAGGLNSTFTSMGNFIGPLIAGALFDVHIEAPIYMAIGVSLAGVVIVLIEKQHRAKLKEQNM

[2] = biological target: T1, Quinolone resistance protein NorA (Staphylococcus aureus); experiment: Inhibition of NorA efflux pump in Staphylococcus aureus 1199B assessed as potentiation of ciprofloxacin-induced antimicrobial activity after 24 hrs by broth checkerboard method
How it was run: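 Potentiation factor was derived from 24 h, 37 °C checkerboard ciprofloxacin MICs against S. aureus 1199B in Mueller-Hinton broth. Each inhibitor-concentration column was weighted in ascending order: 10 for column 2 (50), adding 10 per column up to 70 for […] (0.8), so that activity at lower inhibitor concentrations counts more.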

[3] = biological target: T1, Quinolone resistance protein NorA (Staphylococcus aureus); experiment: Inhibition of NorA efflux pump in Staphylococcus aureus 1199B after 24 hrs by broth checkerboard method
[4] = biological target: T1, Quinolone resistance protein NorA (Staphylococcus aureus); experiment: Inhibition of NorA efflux pump in Staphylococcus aureus 1199B assessed as reduction of ciprofloxacin MIC after 24 hrs by broth checkerboard method

For CC(=O)Nc1ccc(NC(=O)/C=C/C=C/c2ccc3c(c2)OCO3)cc1, the MEC [1] was 25 µg/mL, the PF [2] was 260 and the logPF [2] was 2.42. For the same compound, the MIC [3] was over 100 µg/mL and the fold change (FC) [4] was 4.

O=C(/C=C/C=C/c1ccc2c(c1)OCO2)N1CCCCC1 gave an MEC [1] of 25 µg/mL, a PF [2] of 60 and a logPF [2] of 1.78. For the same compound, the MIC [3] was over 100 µg/mL.

N#Cc1ccc(NC(=O)/C=C/C=C/c2ccc3c(c2)OCO3)cc1 was tested, and the MEC [1] was 25 µg/mL, the PF [2] was 60 and the logPF [2] was 1.78. For the same compound, the MIC [3] was over 100 µg/mL and the fold change (FC) [4] was 2.

O=C(/C=C/C=C/c1ccc2c(c1)OCO2)Nc1ccc(CO)cc1 was tested, and the MEC [1] was 6.25 µg/mL, the PF [2] was 200 and the logPF [2] was 2.3. The MIC [3] was over 100 µg/mL and the fold change (FC) [4] was 2.

CC(C)NC(=O)/C=C/C=C/c1ccc2c(c1)OCO2 was tested, and the MEC [1] was 50 µg/mL, the MIC [3] was over 100 µg/mL and the fold change (FC) [4] was 0.

Compound O=C(/C=C/C=C/c1ccc2c(c1)OCO2)Nc1cccc(CO)c1 has an MEC [1] of 25 µg/mL, a PF [2] of 60 and a logPF [2] of 1.78. For the same compound, the MIC [3] was over 100 µg/mL and the fold change (FC) [4] was 2.

Work on CCC(CC)NC(=O)/C=C/C=C/c1ccc2c(c1)OCO2 yielded a PF [2] of 60, a logPF [2] of 1.78 and a fold change (FC) [4] of 2.

Compound NC(=O)c1ccc(NC(=O)/C=C/C=C/c2ccc3c(c2)OCO3)cc1 has an MEC [1] of 25 µg/mL, a PF [2] of 60 and a logPF [2] of 1.78. The MIC [3] was over 100 µg/mL and the fold change (FC) [4] was 2.

Work on O=C(/C=C/C=C/c1ccc2c(c1)OCO2)NCC(O)c1ccccc1 (stereo not drawn) yielded an MEC [1] of 50 µg/mL, a PF [2] of 140 and a logPF [2] of 2.15. The MIC [3] was over 100 µg/mL and the fold change (FC) [4] was 4.

For CC(O)CCNC(=O)/C=C/C=C/c1ccc2c(c1)OCO2 (stereo not drawn), the MEC [1] was 25 µg/mL, the PF [2] was 60 and the logPF [2] was 1.78. For the same compound, the MIC [3] was over 100 µg/mL and the fold change (FC) [4] was 2.

In the case of O=C(O)c1cn(C2CC2)c2cc(N3CCNCC3)c(F)cc2c1=O, the MIC [3] is reported as 8 µg/mL.

O=C(/C=C/C=C/c1ccc2c(c1)OCO2)Nc1ccc(NC(=O)c2ccccc2)cc1 gave an MEC [1] of 3.12 µg/mL, a PF [2] of 300 and a logPF [2] of 2.48. The MIC [3] was over 100 µg/mL and the fold change (FC) [4] was 2.

In the case of CCC(CO)NC(=O)/C=C/C=C/c1ccc2c(c1)OCO2 (stereo not drawn), the MEC [1] is reported as 50 µg/mL, the MIC [3] is reported as over 100 µg/mL and the fold change (FC) [4] is reported as 0.

O=C(/C=C/C=C/c1ccc2c(c1)OCO2)N1CCOCC1 was tested, and the MEC [1] was 50 µg/mL, the MIC [3] was over 100 µg/mL and the fold change (FC) [4] was 0.

CN1CCN(C(=O)/C=C/C=C/c2ccc3c(c2)OCO3)CC1 showed an MEC [1] of 25 µg/mL, a PF [2] of 60 and a logPF [2] of 1.78. For the same compound, the MIC [3] was over 100 µg/mL and the fold change (FC) [4] was 2.

CCN(CC)C(=O)/C=C/C=C/c1ccc2c(c1)OCO2 showed an MEC [1] of 25 µg/mL, a PF [2] of 60 and a logPF [2] of 1.78. The MIC [3] was over 100 µg/mL and the fold change (FC) [4] was 2.

Compound CCN(CC)C(=O)CCCCc1ccc2c(c1)OCO2 has an MEC [1] of 50 µg/mL, a PF [2] of 20 and a logPF [2] of 1.3. For the same compound, the MIC [3] was over 100 µg/mL and the fold change (FC) [4] was 2.

For CC(C)CNC(=O)/C=C/C=C/c1ccc2c(c1)OCO2, the MEC [1] was 25 µg/mL, the PF [2] was 60 and the logPF [2] was 1.78. The MIC [3] was over 100 µg/mL and the fold change (FC) [4] was 2.

CC(C)CCNC(=O)/C=C/C=C/c1ccc2c(c1)OCO2 was tested, and the MEC [1] was 25 µg/mL, the PF [2] was 60 and the logPF [2] was 1.78. For the same compound, the MIC [3] was over 100 µg/mL and the fold change (FC) [4] was 2.

Compound O=C(/C=C/C=C/c1ccc2c(c1)OCO2)Nc1ccc2ncsc2c1 has an MEC [1] of 3.12 µg/mL, a PF [2] of 300 and a logPF [2] of 2.48. The MIC [3] was over 100 µg/mL and the fold change (FC) [4] was 2.

CCCNC(=O)/C=C/C=C/c1ccc2c(c1)OCO2 showed an MEC [1] of 50 µg/mL, an MIC [3] of over 100 µg/mL and a fold change (FC) [4] of 0.

With N#Cc1cccc(NC(=O)/C=C/C=C/c2ccc3c(c2)OCO3)c1 the MEC [1] was 50 µg/mL, the PF [2] was 660 and the logPF [2] was 2.82. The MIC [3] was over 100 µg/mL and the fold change (FC) [4] was 8.

In the case of O=C(/C=C/C=C/c1ccc2c(c1)OCO2)Nc1ccccc1CO, the MEC [1] is reported as 25 µg/mL, the PF [2] is reported as 60 and the logPF [2] is reported as 1.78. For the same compound, the MIC [3] was over 100 µg/mL and the fold change (FC) [4] was 2.

O=C(/C=C/C=C/c1ccc2c(c1)OCO2)Nc1nc2ccccc2s1 gave an MEC [1] of 6.25 µg/mL, a PF [2] of 200 and a logPF [2] of 2.3. The MIC [3] was over 100 µg/mL and the fold change (FC) [4] was 2.

O=C(/C=C/C=C/c1ccc2c(c1)OCO2)Nc1ccccc1 gave an MEC [1] of 50 µg/mL, a PF [2] of 140 and a logPF [2] of 2.15. It also gave an MIC [3] of over 100 µg/mL and a fold change (FC) [4] of 4.

Work on O=C(O)/C=C/C=C/c1ccc2c(c1)OCO2 yielded an MEC [1] of 50 µg/mL, an MIC [3] of over 100 µg/mL and a fold change (FC) [4] of 0.

Work on CC(=O)Nc1cccc(NC(=O)/C=C/C=C/c2ccc3c(c2)OCO3)c1 yielded an MEC [1] of 12.5 µg/mL, a PF [2] of 320 and a logPF [2] of 2.51. It also gave an MIC [3] of over 100 µg/mL and a fold change (FC) [4] of 4.

Compound CC(=O)Nc1ccccc1NC(=O)/C=C/C=C/c1ccc2c(c1)OCO2 has an MEC [1] of 25 µg/mL, a PF [2] of 260 and a logPF [2] of 2.42. The MIC [3] was over 100 µg/mL and the fold change (FC) [4] was 4.

Work on O=C(/C=C/C=C/c1ccc2c(c1)OCO2)Nc1ccc(C(=O)Nc2ccccc2)cc1 yielded an MEC [1] of 3.12 µg/mL, a PF [2] of 360 and a logPF [2] of 2.56. The MIC [3] was over 100 µg/mL and the fold change (FC) [4] was 2.

Compound O=C(CCCCc1ccc2c(c1)OCO2)N1CCCCC1 has an MEC [1] of 50 µg/mL, a PF [2] of 20 and a logPF [2] of 1.3. The MIC [3] was over 100 µg/mL and the fold change (FC) [4] was 2.

CC(=O)Nc1ccccc1NC(=O)CCCCc1ccc2c(c1)OCO2 gave an MEC [1] of 50 µg/mL, a PF [2] of 20 and a logPF [2] of 1.3. For the same compound, the MIC [3] was over 100 µg/mL and the fold change (FC) [4] was 2.
